From ChEMBL document CHEMBL5096187, “Efficient Synthesis and Bioevaluation of Novel Dual Tubulin/Histone Deacetylase 3 Inhibitors as Potential Anticancer Agents” (J Med Chem, 2021) come the findings set out here.

Data set [1] concerns B16-F10. As to the kind of experiment: Antiproliferative activity against mouse B16-F10 cells assessed as inhibition of cell viability measured for 48 hrs by microplate reader based MTT assay. Format: functional. To be noted: B16-F10, 48 h. In outline:
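Cells grown in RPMI-1640 with 10% FBS and seeded at 5000 cells/well. After overnight attachment, compound was added in medium with 0.1% DMSO for 48 h at 37 °C. Read-out was MTT for HCT-116, B16-F10 and A549, and CCK-8 for Jurkat (0.5 mg/mL, 4 h), with absorbance at 570 nm. IC50 from nonlinear regression; at least three independent experiments.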
In general terms: Tetrazolium dyes change colour on reduction, which living cells bring about.

Data set [2] relates to B16-F10. Description: Inhibition of cell migration in mouse B16-F10 cells assessed as reduction in wound area ratio measured at 25 nM incubated for 24 hrs by wound healing assay. The class given is functional. Also noted: scale not given: the % may be the effect or the level left. In outline: (§1)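 Confluent B16-F10 monolayers, seeded overnight, were scratched with a pipette tip and washed to remove debris. Cells were then treated, and phase-contrast images were taken at 0 and 24 h. Migration distance or wound area measured manually against DMSO control; n = 3.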

The nature of data set [3]: Antiproliferative activity against human YCC3/7 cells assessed as inhibition of cell viability. Format: functional, cell-based.
Data set [4] is described as follows: Nephrotoxicity in C57BL/6 mouse assessed as effect on creatinine level in serum. Format: toxicity. To be noted: in vivo.
Data set [5] is described as follows: In vivo inhibition of HDAC in tumor of mouse B16-F10 cells xenografted in C57BL/6 mouse assessed as increase in acetylated histone-H3 expression by […] immunohistochemistry method. The class given is functional. Also noted: scale not given: the % may be the effect or the level left. In outline:
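Tumors from the 14-day i.p. B16-F10 study were formalin-fixed and paraffin-embedded. Sections were deparaffinized, treated with 3% H2O2, and antigen-retrieved at pH 9 and 80 °C overnight. Blocked with milk, incubated with anti-Ac-H3 at 4 °C overnight, then IgG secondary and hematoxylin counterstain. Ac-H3-positive ratio quantified from images.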

For data set [6], the system named is B16-F10. Description: Inhibition of colony formation in mouse B16-F10 cells assessed as reduction in number of colonies incubated for 24 hrs. Format: functional, cell-based. To be noted: dose 25-100 nM, DDE = dose-dependent effect. In outline: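 1000 B16-F10 cells seeded and cultured 24 h at 37 °C, then exposed to compound for 24 h. Medium was then replaced and cells grown 10–14 days. Colonies fixed with 4% paraformaldehyde for 30 min, stained with 0.1% crystal violet for 15 min, and counted; n = 3 versus DMSO.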

Data set [7] deals with B16-F10. As to the kind of experiment: Induction of cell cycle arrest in mouse B16-F10 cells assessed as accumulation of cells in G2/M phase at 100 nM measured after 48 hrs by PI/RNaseA staining based flow cytometry analysis (Rvb= 5.76%). The class given is functional. On the technique in general: In flow cytometry, cells or beads pass a laser one at a time.
Data set [8] deals with B16-F10. Description: Induction of apoptosis in mouse B16-F10 cells assessed as early apoptotic cells at 50 nM incubated for 48 hrs by Annexin V-FITC/PI analysis (reference value: 1.68 %). Format: functional.
Data set [9] has as its system B16-F10. As to the kind of experiment: Induction of apoptosis in mouse B16-F10 cells assessed as early apoptotic cells at 25 nM incubated for 48 hrs by Annexin V-FITC/PI analysis (reference value: 1.68 %). The class given is functional.
Data set [10] has as its system B16-F10. Description: Induction of apoptosis in mouse B16-F10 cells assessed as viable cells at 25 nM incubated for 48 hrs by Annexin V-FITC/PI analysis (reference value: 98.3 %). The conditions noted are these: read-out: Activity. The class given is functional.
Data set [11] concerns B16-F10. Description: Inhibition of cell migration in mouse B16-F10 cells assessed as reduction in wound area ratio measured at 50 nM incubated for 24 hrs by wound healing assay. The class given is functional. Also noted: scale not given: the % may be the effect or the level left. In outline: as §1
A short description of data set [12]: Cardiotoxicity in C57BL/6 mouse ssessed as effect on heart rate by ECG analysis. The class given is toxicity. In outline: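 Mice aged 6–8 weeks dosed by intragastric gavage once daily for 14 days; ECG and heart rate recorded on a PowerLab system.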
In data set [13] the test system is B16-F10. Description: Induction of apoptosis in mouse B16-F10 cells assessed as necrotic cells at 25 nM incubated for 48 hrs by Annexin V-FITC/PI analysis (reference value: 0.012 %). Format: functional.
Data set [14] is described as follows: Nephrotoxicity in C57BL/6 mouse assessed as effect on globulin GLO level in serum. Format: toxicity. The conditions noted are these: in vivo.
In data set [15] the test system is B16-F10. Description: Upregulation of AC-H3 in mouse B16-F10 cells incubated for 12 hrs by Western blot analysis. Format: functional, cell-based. The conditions noted are these: dose 20-200 nM, DDE = dose-dependent effect. In outline: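 B16-F10 cells (5 × 10⁵/well) treated 12 h with DMSO or compound, lysed in RIPA buffer. 30 μg protein separated by SDS-PAGE and blotted onto PVDF. Blocked 5% BSA 2 h, primary antibody overnight at 4 °C, secondary 1.5 h. Ac-H3 probed, with histone H3 and GAPDH as loading controls; band density quantified; three independent experiments.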

Data set [16] deals with T1, Histone deacetylase 8 (Homo sapiens, UniProt Q9BY41).
T1 sequence (Q9BY41 whole entry): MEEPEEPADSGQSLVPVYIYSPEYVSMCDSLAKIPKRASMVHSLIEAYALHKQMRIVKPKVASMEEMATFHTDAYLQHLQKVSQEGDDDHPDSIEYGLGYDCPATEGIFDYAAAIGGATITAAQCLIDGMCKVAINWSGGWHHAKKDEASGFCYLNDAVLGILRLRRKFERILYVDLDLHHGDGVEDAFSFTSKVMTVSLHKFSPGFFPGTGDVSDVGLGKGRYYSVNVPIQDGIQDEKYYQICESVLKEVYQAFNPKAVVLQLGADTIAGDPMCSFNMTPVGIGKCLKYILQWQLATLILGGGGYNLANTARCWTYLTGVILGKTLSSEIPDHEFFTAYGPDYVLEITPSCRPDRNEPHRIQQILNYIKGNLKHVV
As to the kind of experiment: Inhibition of full length C-terminal his-tagged human recombinant HDAC8 ([…]) expressed in baculovirus in Sf9 insect cells using Ac-Leu-Gly-Lys (Tfa)-AMC as substrate pretreated for 5 mins followed by substrate addition and measured after 30 mins.

Data set [17] is described as follows: Hepatotoxicity in C57BL/6 mouse assessed as effect on total bilirubin level in serum. The class given is toxicity.

One may read the IC50 as the concentration at which inhibition is half-maximal. As for `COc1cc(C(=O)c2csc(-c3ccc(NC(=O)CCCC(=O)Nc4ccccc4N)cc3)n2)cc(OC)c1OC`, the IC50 was determined as 70 nM in data set [1], 560 nM in [3] and 11600 nM in [16]. Moreover, the Activity is 27.32% in [2]; “Non-Toxic” in data set [4]; 36.7% in [5]; “Dde” in [6]; 83.26% in [7]; 7.09% in [8]. In addition, the Activity was 10.9% in data set [9]; 17.63% in data set [11]; “Non-Toxic” in [12]; 0% in data set [13]; “Non-Toxic” in [14]; “Dde” in [15]. Moreover, the Activity result in data set [17] is “Non-Toxic”. Further, the viability at 0.025 µM in data set [10] was 89.1%.
